From ChEMBL document CHEMBL3994675, “Carbamylmethyl Mercaptoacetate Thioether: A Novel Scaffold for the Development of L1 Metallo-β-lactamase Inhibitors” (ACS Med Chem Lett, 2017)

Experiments:
[1] = Inhibition of L1 (unknown origin) expressed in Escherichia coli DH10B harboring pBC SK(+)-L1 assessed as potentiation of cefazolin-induced antibacterial activity by measuring cefazolin MIC at 1024 ug/ml after 12 hrs macrodilution broth method
Outline: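 Cefazolin MICs were read for E. coli DH10B carrying pBC SK(+)-L1 across a series of inhibitor concentrations. Cefazolin alone (no inhibitor) on the same strain served as the reference MIC. E. coli not expressing L1 was tested alongside as the susceptible comparator.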

[2] = Inhibition of ImiS (unknown origin) expressed in Escherichia coli BL21(DE3) at 100 uM using imipenem as substrate preincubated for 3 to 60 mins followed by substrate addition by UV-Visible spectrophotometric method relative to control; conditions: TDE = time-dependent effect
Outline: (§1)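 Purified enzyme preincubated with 100 μM inhibitor in its enzyme-specific buffer, then substrate added: 50 μM cefazolin for IMP-1 and L1, 40 μM imipenem for ImiS. Hydrolysis followed by UV-vis spectrophotometry. Preincubation times of 3–60 min were tested. % inhibition = activity without inhibitor (100%) minus residual activity.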

[3] = Chemical stability in pH 9 Tris buffer after 4 days by UV-Visible spectral analysis; type: physicochemical; conditions: pH 9, 96 h
Outline: (§2)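 Compounds incubated in aqueous solution at pH 5.0, 7.0 and 9.0 for 4 days; stability followed by UV-vis spectra.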

Escherichia coli [4] = experiment: Growth inhibition of Escherichia coli DH10B at 1024 ug/ml after 12 hrs macrodilution broth method; parameters: species or system K-12 substr. DH10B
Outline: (§3)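 Cefazolin MIC determined for E. coli DH10B carrying pBC SK(+)-L1 and for E. coli not expressing L1, with and without compound.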

[5] = Inhibition of IMP1 (unknown origin) expressed in Escherichia coli BL21(DE3) at 100 uM using cefazolin as substrate preincubated for 3 to 60 mins followed by substrate addition by UV-Visible spectrophotometric method; conditions: TDE = time-dependent effect; outline: as §1
L929 = experiment: Cytotoxicity against mouse L929 cells assessed as reduction in cell viability up to 400 uM after 48 hrs by CCK assay; type: cell-based; conditions: l929, 48 h
Outline: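 L-929 mouse fibroblasts exposed to compound at 12.5, 25, 50, 100, 200 and 400 μM working concentrations; cell viability measured.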

[6] = Inhibition of L1 (unknown origin) expressed in Escherichia coli BL21(DE3) using cefazolin as substrate by ITC
Outline: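 Isothermal titration calorimetry at 25 °C with 5 nM L1, 160 μM cefazolin and inhibitor at 0–100 μM; hydrolysis progress monitored as heat flow. Rates from runs at different substrate concentrations plotted against substrate concentration at 0, 50 and 100 μM inhibitor.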

[7] = Inhibition of IMP1 (unknown origin) expressed in Escherichia coli BL21(DE3) at 100 uM using cefazolin as substrate preincubated for 30 mins followed by substrate addition by UV-Visible spectrophotometric method relative to control; outline: as §1
Escherichia coli [8] = experiment: Growth inhibition of Escherichia coli DH10B harboring pBC SK(+)-L1 at 1024 ug/ml after 12 hrs macrodilution broth method; parameters: species or system K-12 substr. DH10B; outline: as §3
[9] = Inhibition of ImiS (unknown origin) expressed in Escherichia coli BL21(DE3) at 100 uM using imipenem as substrate preincubated for 30 mins followed by substrate addition by UV-Visible spectrophotometric method relative to control; outline: as §1
[10] = Chemical stability in pH 7 Tris buffer after 4 days by UV-Visible spectral analysis; type: physicochemical; conditions: pH 7, 96 h; outline: as §2
[11] = Inhibition of L1 (unknown origin) expressed in Escherichia coli BL21(DE3) at 100 uM using cefazolin as substrate preincubated for 30 mins followed by substrate addition by UV-Visible spectrophotometric method relative to control; outline: as §1
[12] = Inhibition of L1 (unknown origin) expressed in Escherichia coli BL21(DE3) at 100 uM using cefazolin as substrate preincubated for 3 to 60 mins followed by substrate addition by UV-Visible spectrophotometric method relative to control; conditions: TDE = time-dependent effect; outline: as §1
[13] = Chemical stability in pH 5 Tris buffer after 4 days by UV-Visible spectral analysis; type: physicochemical; conditions: pH 5, 96 h; outline: as §2
[14] = Inhibition of L1 (unknown origin) expressed in Escherichia coli BL21(DE3) using cefazolin as substrate preincubated for 30 mins followed by substrate addition by UV-Visible spectrophotometric method
Outline: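 L1 IC50 measured in 30 mM Tris, pH 8.5, with cefazolin as substrate and inhibitor at 0.1–20 μM. Run in triplicate; mean ± SD reported.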

Q: Which results are given for `Cc1ccc(NC(=O)CSCC(=O)[O-])cc1.[K+]`?
A: MIC [1]: 16 mg/L; inhibition [2]: Tde; Stability [3]: Stable; growth inhibition (GI) (Escherichia coli [4]): Non-Toxic; inhibition [5]: Tde; Activity (L929): Non-Toxic; inhibition [6]: Dose-dependent effect; inhibition [7]: 37%; growth inhibition (GI) (Escherichia coli [8]): Non-Toxic; inhibition [9]: 52%; Stability [10]: Stable; inhibition [11]: 97%; inhibition [12]: Tde; Stability [13]: Stable; IC50 [14]: 0.41 µM; inhibition [14]: Dose-dependent effect
